Results taken from ChEMBL document CHEMBL1130100, “Stabilized analogs of thymopentin. 3. Evaluation of ketomethylene pseudopeptides for antiarthritic properties” (1997).
“And” between values parts separate entries of the source, which are not always exact repeats. Identical values can stand only once.

Columns and labels:
Format in all cases: functional
[1] = tested on: Mus musculus; experiment: On set and incidence of arthritis in the Mouse Type II collagen model at 0.5 dose mg/kg on day 44, expressed as number of mice treated out of 12 tested
Outline: (§1)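 DBA/1 Lac mice sensitized with bovine type II collagen (100 μg) in Freund's complete adjuvant, ip boost (100 μg) on day 21. Freshly dissolved compound in sterile saline was given iv every second day, day 19 through day 40, groups of 12. A mouse was scored arthritic if erythema or edema was present on any digit, paw or appendage. Incidence reported as number positive of 12.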

[2] = tested on: Mus musculus; experiment: On set and incidence of arthritis in the Mouse Type II collagen model following 0.5 mg/kg on day 30.; outline: as §1
[3] = tested on: Mus musculus; experiment: Extent of paw swelling after treatment with thymopentin-5 (TP-5) compound in the Mouse Type II collagen arthritis at a dosage of 0.001 mg/kg on day 30
Outline: (§2)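 DBA/1 Lac mice immunized with bovine type II collagen (100 μg) in Freund's complete adjuvant at four to six back sites, then boosted ip (100 μg) on day 21. Dosing was iv in sterile saline every second day from day 19 through day 40, 12 mice per dose. Each hind paw was measured by caliper. Result given as % of untreated swelling after subtracting age-matched normal paw.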

[4] = tested on: Mus musculus; experiment: On set and incidence of arthritis in the Mouse Type II collagen model at 0.5 dose mg/kg on day 40,expressed as number of mice treated out of 12 tested; outline: as §1
[5] = tested on: Mus musculus; experiment: On set and incidence of arthritis in the Mouse Type II collagen model at 0.5 dose mg/kg on day 37, expressed as number of mice treated out of 12 tested; outline: as §1
[6] = tested on: Mus musculus; experiment: 68 Extent of paw swelling after treatment with thymopentin-5 (TP-5) compound in the Mouse Type II collagen arthritis at a dosage of 0.001 mg/kg on day 30; outline: as §2
[7] = tested on: Mus musculus; experiment: On set and incidence of arthritis in the Mouse Type II collagen model at 0.5 dose mg/kg on day 44, expressed as ratio of number treated to that of control; outline: as §1
[8] = tested on: Mus musculus; experiment: On set and incidence of arthritis in the Mouse Type II collagen model at 0.5 dose mg/kg on day 37, expressed as ratio of number treated to that of control; outline: as §1
[9] = tested on: Mus musculus; experiment: On set and incidence of arthritis in the Mouse Type II collagen model at 0.5 dose mg/kg on day 40, expressed as ratio of number treated to that of control; outline: as §1
[10] = tested on: Mus musculus; experiment: Extent of paw swelling after treatment with thymopentin-5 (TP-5) compound in the Mouse Type II collagen arthritis at a dosage of 1.0 mg/kg on day 44; outline: as §2
[11] = tested on: Mus musculus; experiment: Extent of paw swelling after treatment with thymopentin-5 (TP-5) compound in mouse type II collagen arthritis at a dosage of 1.0 mg/kg on day 30; outline: as §2
[12] = tested on: Mus musculus; experiment: On set and incidence of arthritis in the Mouse Type II collagen model at 0.5 dose mg/kg on day 40, expressed as number of mice treated out of 12 tested; outline: as §1
[13] = tested on: Rattus norvegicus; experiment: extent of paw swelling following treatment with the compound in the rat adjuvant arthritis model observed on day 12 at 0.50 mg/kg dose; details: dose 0.5 mg/kg
Outline: (§3)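 Rat adjuvant arthritis with iv dosing every second day, starting 2 days before the adjuvant/antigen challenge. Initial doses ranged 0.05 to 0.50 mg/kg, eight rats per dose. Each hind paw was measured by caliper. Swelling minus age-matched normal paw, expressed as % of untreated animals.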

[14] = tested on: Rattus norvegicus; experiment: extent of paw swelling following treatment with the compound in the rat adjuvant arthritis model observed on day 16 at 0.50 mg/kg dose; details: dose 0.5 mg/kg; outline: as §3
[15] = tested on: Rattus norvegicus; experiment: extent of paw swelling following treatment with the compound in the rat adjuvant arthritis model observed on day 19 at 0.50 mg/kg dose; details: dose 0.5 mg/kg; outline: as §3
[16] = tested on: Mus musculus; experiment: Extent of paw swelling after treatment with thymopentin-5 (TP-5) compound in the Mouse Type II collagen arthritis at a dosage of 0.5 mg/kg on day 37; outline: as §2
[17] = tested on: Mus musculus; experiment: Extent of paw swelling after treatment with thymopentin-5 (TP-5) compound in the Mouse Type II collagen arthritis at a dosage of 0.5 mg/kg on day 40; outline: as §2
[18] = tested on: Mus musculus; experiment: Extent of paw swelling after treatment with thymopentin-5 (TP-5) compound in the Mouse Type II collagen arthritis at a dosage of 0.5 mg/kg on day 30; outline: as §2
[19] = tested on: Mus musculus; experiment: On set and incidence of arthritis in the Mouse Type II collagen model at 0.5 dose mg/kg on day 40, expressed as ratio of number treated to that of control:12 animals tested; outline: as §1
[20] = tested on: Mus musculus; experiment: Extent of paw swelling after treatment with thymopentin-5 (TP-5) compound in the Mouse Type II collagen arthritis at a dosage of 0.5 mg/kg on day 44; outline: as §2
[21] = tested on: Mus musculus; experiment: Extent of paw swelling after treatment with thymopentin-5 (TP-5) compound in the Mouse Type II collagen arthritis at 1 mg/kg on day 30.; outline: as §2
[22] = tested on: Rattus norvegicus; experiment: extent of paw swelling following treatment with the compound in the rat adjuvant arthritis model observed on day 12 at 0.050 mg/kg dose; details: dose 0.05 mg/kg; outline: as §3
[23] = tested on: Rattus norvegicus; experiment: extent of paw swelling following treatment with the compound in the rat adjuvant arthritis model observed on day 16 at 0.050 mg/kg dose; details: dose 0.05 mg/kg; outline: as §3
[24] = tested on: Mus musculus; experiment: On set and incidence of arthritis in the Mouse Type II collagen model at 0.5 dose mg/kg on day 37,expressed as number of mice treated out of 12 tested; outline: as §1
[25] = tested on: Rattus norvegicus; experiment: extent of paw swelling following treatment with the compound in the rat adjuvant arthritis model observed on day 19 at 0.050 mg/kg dose; details: dose 0.05 mg/kg; outline: as §3
[26] = tested on: Mus musculus; experiment: Extent of paw swelling after treatment with thymopentin-5 (TP-5) compound in the Mouse Type II collagen arthritis at a dosage of 0.01 mg/kg on day 44; outline: as §2
[27] = tested on: Mus musculus; experiment: Extent of paw swelling after treatment with thymopentin-5 (TP-5) compound in the Mouse Type II collagen arthritis at a dosage of 0.01 mg/kg on day 30; outline: as §2
[28] = tested on: Mus musculus; experiment: Extent of paw swelling after treatment with thymopentin-5 (TP-5) compound in the Mouse Type II collagen arthritis at a dosage of 0.01 mg/kg on day 37; outline: as §2
[29] = tested on: Mus musculus; experiment: Extent of paw swelling after treatment with thymopentin-5 (TP-5) compound in the Mouse Type II collagen arthritis at a dosage of 0.501 mg/kg on day 40; details: dose 0.01 mg/kg; in the assay text read “0.01 mg/kg” for “0.501 mg/kg”; outline: as §2

Compound | No. of mice [1] | No. of mice [2] | No. of mice [5] | No. of mice [7] | No. of mice [8] | No. of mice [9] | No. of mice [12] | also measured
CCCC[C@@H](C(=O)N[C@@H](CC(=O)O)C(=O)N[C@H](C(=O)C[C@H](Cc1ccccc1)C(=O)O)C(C)C)N(C)C(=O)[C@@H](N)CCCN=C(N)N | 8 | 7 | 7 |  |  |  |  | Paw swelling [3]: 90% and 43%; No. of mice [4]: 7; Paw swelling [6]: 90%
CCCC[C@H](NC(=O)[C@@H](N)CCCN=C(N)N)C(=O)N[C@@H](CC(=O)O)C(=O)C[C@H](C)C(=O)O |  | 8 |  | 12 | 11 | 11 |  | Paw swelling [10]: 100%
CC(C)C(CC(=O)[C@H](CC(=O)O)NC(=O)C(CCCCN)NC(=O)[C@@H](N)CCCN=C(N)N)C(=O)NC(Cc1ccc(O)cc1)C(=O)O (some centres not stated) |  | 8 |  | 12 | 11 | 12 |  | Paw swelling [11]: 100%
CC(C)C(CC(=O)[C@H](CC(=O)O)NC(=O)C(CCCCN)N(C)C(=O)[C@@H](N)CCCN=C(N)N)C(=O)N[C@@H](Cc1ccccc1)C(=O)O (some centres not stated) | 8 | 6 | 4 |  |  |  | 8 | Paw swelling [13]: 0%; Paw swelling [14]: 80%; Paw swelling [15]: 52%; Paw swelling ([11]; 1 mg/kg): 100% and 46% and 53%
CC(C)[C@H](NC(=O)[C@H](CC(=O)O)NC(=O)[C@H](CCCCN)NC(=O)[C@@H](N)CCCN=C(N)N)C(=O)C[C@@H](Cc1ccccc1)C(=O)O | 7 | 5 | 7 |  |  |  |  | Paw swelling [16]: 100%; Paw swelling [17]: 93%; Paw swelling [18]: 100%; No. of mice [19]: 8; Paw swelling [20]: 53%
CCCCC(CC(=O)[C@@H](N)CCCN=C(N)N)C(=O)N[C@@H](CC(=O)O)C(=O)NC(C(=O)N[C@@H](Cc1ccccc1)C(=O)O)C(C)C (some centres not stated) |  | 3 |  | 8 | 7 | 7 |  | Paw swelling [21]: 100%
CCCCC(NC(=O)[C@H](CCCN=C(N)N)NC(C)=O)C(=O)N[C@@H](CC(=O)O)C(=O)NC(C(=O)C[C@@H](Cc1ccccc1)C(=O)O)C(C)C (some centres not stated) | 12 | 8 |  |  |  |  | 11 | Paw swelling [22]: 0%; Paw swelling [23]: 100%; Paw swelling [21]: 100%; No. of mice [24]: 11; Paw swelling [25]: 100%
CC(C)[C@H](NC(=O)[C@H](CC(=O)O)NC(=O)[C@@H]1CCCN1C(=O)[C@@H](N)CCCN=C(N)N)C(=O)C[C@@H](Cc1ccccc1)C(=O)O (stereo in doubt; 1b-A) | 9 |  |  |  |  |  | 9 | No. of mice ([2]; 0.5 mg/kg): 8; Paw swelling [26]: 47%; Paw swelling [27]: 62%; Paw swelling [28]: 72%; Paw swelling [29]: 60%
